Laboratory results from ChEMBL document CHEMBL1126712, “Design, synthesis, and pharmacological evaluation of potent xanthone dicarboxylic acid leukotriene B4 receptor antagonists” (J Med Chem, 1993).

Tests used:
[1] = molecular target: T1, Leukotriene B4 receptor 1 (Homo sapiens, UniProt Q15722); assay: Inhibition of binding of [3H]LTB4 to receptor […]
Method in brief: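 Intact human neutrophils isolated from heparinized blood of normal volunteers (Ficoll-Hypaque, dextran sedimentation, hypotonic lysis) were suspended at 2 × 10⁷ cells/mL in Ca/Mg-free HBSS with 0.1% ovalbumin. Tubes held 0.1 nM final [³H]LTB₄ and compound in DMSO (1.9% final), ran 10 min at 4 °C, then were harvested for scintillation counting. Triplicate tubes; nonspecific binding set with 10 000-fold unlabeled LTB₄.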

[2] = molecular target: T1, Leukotriene B4 receptor 1; assay: Inhibition of specific binding of LTB4 ( 0.1 nM) to receptors on intact human neutrophils
Method in brief: (§1)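 Intact human neutrophils from heparinized venous blood of normal volunteers, isolated by Ficoll-Hypaque centrifugation, dextran 70 sedimentation and hypotonic lysis (≥90% neutrophils, ≥90% viable). Cells at 2 × 10⁷/mL in Ca/Mg-free Hanks' with 0.1% ovalbumin, [³H]LTB₄ final 0.1 nM, compound in DMSO (final 1.9%). Incubation 10 min at 4 °C, harvest, scintillation counting. Nonspecific binding from 10 000-fold excess unlabeled LTB₄. Triplicate tubes.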

[3] = molecular target: T1, Leukotriene B4 receptor 1; assay: Inhibition constant against binding of [3H]LTB4 to human neutrophils; method in brief: as §1
[4] = molecular target: T1, Leukotriene B4 receptor 1; assay: Relative potency against LTB4 receptor was determined
Homo sapiens [5] = organism: Homo sapiens; assay: Inhibition of luminol-dependent chemiluminescence induced by stimulating the neutrophil cells with FMLP (N-formyl-L-methionyl-L-leucyl-l-phenylalanine); assay type: functional, cell-based
Method in brief: (§2)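 Luminol-dependent chemiluminescence of human neutrophils (1 × 10⁷/mL) in Ca/Mg-free Dulbecco's PBS, pH 7.4, with cytochalasin B, stirred at 900 rpm and 37 °C in an aggregometer. Antagonist was added at 2 min, then Ca²⁺/Mg²⁺. After 1 min, luminol and agonist (LTB₄ or FMLP, 30 nM) were added and the maximum response recorded. Cells from five individuals.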

Homo sapiens [6] = organism: Homo sapiens; assay: Inhibition of luminol-dependent chemiluminescence induced by stimulating the neutrophil cells with LTB4.; assay type: functional, cell-based; method in brief: as §2
Homo sapiens [7] = organism: Homo sapiens; assay: LTB4-induced chemotaxis of the human neutrophils; assay type: functional
Homo sapiens [8] = organism: Homo sapiens; assay: The activity of suppression of the FMLP-mediated response; assay type: functional; method in brief: as §2
Homo sapiens [9] = organism: Homo sapiens; assay: Inhibition of LTB-4 induced chemotaxis of human neutrophils; assay type: functional
Homo sapiens [10] = organism: Homo sapiens; assay: The antagonist activity measured as blockade of the FMLP reaction in neutrophils; assay type: functional; method in brief: as §2

T1 sequence (Q15722 whole entry): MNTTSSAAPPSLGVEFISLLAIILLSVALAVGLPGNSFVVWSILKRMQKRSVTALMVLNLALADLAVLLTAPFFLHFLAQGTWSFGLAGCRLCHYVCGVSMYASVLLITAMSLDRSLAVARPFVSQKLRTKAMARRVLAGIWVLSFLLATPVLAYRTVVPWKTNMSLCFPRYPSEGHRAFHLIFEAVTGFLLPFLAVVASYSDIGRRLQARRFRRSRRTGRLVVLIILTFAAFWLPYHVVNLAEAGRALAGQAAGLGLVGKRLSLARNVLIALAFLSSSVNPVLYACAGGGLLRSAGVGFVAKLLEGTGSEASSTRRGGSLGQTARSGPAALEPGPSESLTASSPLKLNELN

SMILES	IC50 [2] [nM]	Relative potency [4]	further results
COc1ccc(/C=C/CCCCOc2ccc(C(=O)c3cccc(C(=O)O)c3)cc2CCC(=O)O)cc1	–	–	IC50 [1]: 1.9 nM
CCCCCCCCCCOc1cc2oc3c(C(=O)O)cccc3c(=O)c2cc1CCC(=O)O	1770	1.2	–
CCCCCCCCCCOc1ccc2c(=O)c3cccc(C(=O)O)c3oc2c1CCC(=O)O	2100	1	–

The remaining compounds from weak to strong by IC50 [2], led by results:

IC50 [2] [nM]	Relative potency [4]	SMILES	further results
832	2.5	CCCCCCCCCCOc1cc2oc3ccc(C(=O)O)cc3c(=O)c2cc1CCC(=O)O	–
210	10	CCCCCCCCCCOc1ccc(C(=O)c2cccc(C(=O)O)c2)cc1CCC(=O)O	–
43	49	CCCCCCCCCCOc1ccc2c(=O)c3cc(C(=O)O)ccc3oc2c1CCC(=O)O	IC50 (Homo sapiens [9]): 7900 nM; IC50 (Homo sapiens [5]): 734 nM; IC50 (Homo sapiens [6]): 342 nM; IC50 (Homo sapiens [10]): 1210 nM
6.2	338	COc1ccc(/C=C/CCCCOc2ccc3c(=O)c4cc(C(=O)O)ccc4oc3c2CCC(=O)O)cc1	Ki [3]: 5.9 nM; IC50 (Homo sapiens [5]): 1600 nM; IC50 (Homo sapiens [6]): 55 nM; IC50 (Homo sapiens [7]): 899 nM; IC50 (Homo sapiens [8]): 2170 nM
